Measured values published in PubChem BioAssay.
Calls of active or inactive are those of the source.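 Rule for the calls, unless noted: active = inhibition above 20% together with a positive visual image hit; inconclusive = visual image hit but inhibition not above 20%; inactive = no visual image hit.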

What was measured:
[1] = inhibitors of TNFa-induced NFkB p65 translocation, primary screen, imaging, HUVEC, MLSMR starter and 10KST1 sets (AID 438); conditions: HUVEC TNFa-induced p65 nuclear translocation; cell count: measured here: nuclei count (cytotoxicity indicator), at 2.08 µM; inhibition: at 2 µM, stronger effect = higher value, 0% TNFa-plus-vehicle, 100% no-TNFa wells;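 note: compound added about 3h40 before a 20 min TNFalpha stimulation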;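 for inhibition: signal is the nuclear over cytoplasmic p65 intensity ratio per well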
[2] = inhibitors of mutant huntingtin aggregation, primary screen, imaging, exon1htt(103Q)mCFP cells, high-content imaging (AID 483;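 active = visual image review flags a hit and inhibition of aggregation exceeds 20%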;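 note: compound exposure lasted 3 days before fixation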;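 for nuclei count: percent of the per-plate median nuclei count of sample wells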); conditions: exon1htt(103Q)mCFP cell line, aggregate imaging, at 2 µM; inhibition of aggregation: stronger effect = higher value; nuclei count: measured here: cell count, toxicity
[3] = inhibitors of E-selectin induction by TNFa, primary screen, imaging, HUVEC, immunofluorescence, MLSMR starter and 10KST1 sets (AID 487;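 active = visually confirmed hit in the image check and inhibition above 20%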;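 for inhibition: signal is fraction of cell area covered by stained E-selectin grains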;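 for nuclei count: 100% = median nuclei count of all wells on the same plate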); conditions: HUVEC TNFalpha-induced E-selectin immunofluorescence imaging, at 2 µM; inhibition: stronger effect = higher value; nuclei count: measured here: cell number, toxicity
[4] = target: Voltage-gated potassium channel subunit beta-2 (Rattus norvegicus) (UniProt P62483); assay: KvBeta enzyme negative modulators, primary screen, biochemical, NADPH fluorescence (AID 622;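 active = fluorescence slope higher than the sample average by over 3 SD, cut at about -0.22 in these data, passing the limit was not always enough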;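 note: slope of raw intensity against log time taken from 70 to 1610 s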); conditions: recombinant KvBeta, 4-cyanobenzaldehyde reduction, at 10 µM, stronger effect = higher value
Voltage-gated potassium channel subunit beta-2 (Rattus norvegicus), sequence (P62483 whole entry, looked up): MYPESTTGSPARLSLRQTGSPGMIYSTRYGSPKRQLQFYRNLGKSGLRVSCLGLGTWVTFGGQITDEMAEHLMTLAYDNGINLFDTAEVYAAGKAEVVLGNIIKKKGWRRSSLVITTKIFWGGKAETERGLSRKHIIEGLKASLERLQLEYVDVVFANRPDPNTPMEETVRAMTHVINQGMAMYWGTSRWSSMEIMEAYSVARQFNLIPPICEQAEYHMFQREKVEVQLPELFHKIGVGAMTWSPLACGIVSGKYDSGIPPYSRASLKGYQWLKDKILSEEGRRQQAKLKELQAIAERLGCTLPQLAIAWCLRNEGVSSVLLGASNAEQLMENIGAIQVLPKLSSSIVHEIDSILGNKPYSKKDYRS

[5] = target: Voltage-gated potassium channel subunit beta-2 (Rattus norvegicus) (UniProt P62483); assay: KvBeta positive modulators, primary screen, biochemical, NADPH fluorescence (AID 623;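 active = NADPH fluorescence slope more negative than the mean of all samples by about 3 SD, 99.7% confidence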;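 note: fluorescence intensity change per second fitted from 20 to 320 s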); conditions: Recombinant KvBeta, NADPH fluorescence decrease slope, 10 min; at 10 µM; stronger effect = lower value
[6] = target: Muscarinic acetylcholine receptor M4 (Homo sapiens) (UniProt P08173); assay: compounds altering M4/GIRK thallium flux, either direction, primary screen, M4 allosteric agonist project, cell-based, HEK293 M4/GIRK, BTC-AM (AID 625;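 active = fluorescence slope after compound addition differing from the mean of all tested samples at 99.7% confidence, mostly higher but some lower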;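 note: thallium influx through GIRK channels coupled to M4 in HEK293 cells with BTC-AM dye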); conditions: at 10 µM, actives lie on both sides
Muscarinic acetylcholine receptor M4 (Homo sapiens), sequence (P08173 whole entry, looked up): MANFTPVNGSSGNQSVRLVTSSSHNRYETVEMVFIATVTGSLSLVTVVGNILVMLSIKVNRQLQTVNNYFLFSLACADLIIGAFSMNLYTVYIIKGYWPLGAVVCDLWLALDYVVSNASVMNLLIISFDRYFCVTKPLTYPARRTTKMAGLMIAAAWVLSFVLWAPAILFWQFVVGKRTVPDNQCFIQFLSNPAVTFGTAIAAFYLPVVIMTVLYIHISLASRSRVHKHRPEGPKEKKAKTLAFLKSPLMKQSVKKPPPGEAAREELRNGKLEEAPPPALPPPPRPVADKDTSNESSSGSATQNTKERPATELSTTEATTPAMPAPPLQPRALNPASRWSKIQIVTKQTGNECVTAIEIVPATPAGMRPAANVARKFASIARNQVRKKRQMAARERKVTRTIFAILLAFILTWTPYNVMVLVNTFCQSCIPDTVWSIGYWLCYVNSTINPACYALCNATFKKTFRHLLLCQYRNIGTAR
Summary of the method: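 Material: M4/GIRK1/GIRK2 stable HEK293 cell line. Medium: pH 7.3 thallium assay buffer. Dosing: single compound concentration, 10 µM final. Schedule: 1 h dye loading, 2 min kinetic read. Measured by: kinetic fluorescence with BTC-AM dye. Read-out: post-addition slope, 15–24 s, of baseline-normalized fluorescence. Benchmarks: carbachol and DMSO controls.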

[7] = inhibitors of Sendai virus-induced IRF3 signaling, primary screen, TLR/RLR signaling modifier project, cell-based, Sendai virus stimulus, luciferase, 10K MLSCN set (AID 602276;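 active = inhibition at or above 50% at 10 µM; inactive = inhibition below 50%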;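 note: firefly luciferase from ISG56 promoter only with Renilla not read in this screen; 0% = Sendai virus plus DMSO and 100% = medium plus DMSO without virus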); conditions: HEK293 RL24 IRF3 luciferase reporter, at 10 µM, stronger effect = higher value
[8] = inhibitors of poly I:C-induced TLR3 signaling, primary screen, cell-based, poly I:C stimulus, luciferase, 10K MLSCN set (AID 602277;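 active = inhibition of the reporter signal at or above 50%; inactive = inhibition below 50%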); conditions: HEK293-TLR3 RL24 IRF3 luciferase reporter, at 10 µM, stronger effect = higher value

What does the source list for `CCn1c(=O)cc(SCC(=O)NCCN2CCN(Cc3ccccc3)CC2)c2ccccc21`?
cell count [1]: 478; inhibition [1]: 4.3% (inactive); inhibition of aggregation [2]: 21.3% (inactive); nuclei count [2]: 93.3%; inhibition [3]: 14.7% (inactive); nuclei count [3]: 108%; fluorescence slope [4]: -0.559 (inactive); NADPH fluorescence slope [5]: 3.3e-05 (inactive); fluorescence slope [6]: 0.00537 (inactive); inhibition [7]: 16.8% (inactive); inhibition [8]: 47.8% (inactive)

What does the source list for `CCOc1ccccc1C(=O)NCCC(=O)O`?
cell count [1]: 326; inhibition [1]: -5.1% (inactive); inhibition of aggregation [2]: -42.8% (inactive); nuclei count [2]: 91.6%; inhibition [3]: 16% (inactive); nuclei count [3]: 118%; fluorescence slope [4]: -0.505 (inactive); NADPH fluorescence slope [5]: -0.00026 (inactive); fluorescence slope [6]: 0.00473 (inactive); inhibition [7]: -1.19% (inactive); inhibition [8]: -5.47% (inactive)

With `CCOC(=O)c1sc(NS(=O)(=O)c2ccc(NC(C)=O)cc2)nc1C` as the molecule, how does the cell count [1] read?
The cell count was 701.

And the inhibition [1]?
Its inhibition is -3.5% (inactive).

And the inhibition of aggregation [2]?
Its inhibition of aggregation is -10.1% (inactive).

What about the nuclei count [2] of the same molecule?
The nuclei count was 99.8%.

And the inhibition [3]?
The inhibition was 1% (inactive).

And the nuclei count [3]?
Its nuclei count is 94.9%.

What about the fluorescence slope [4] of the same molecule?
Its fluorescence slope is -0.448 (inactive).

What about the NADPH fluorescence slope [5] of the same molecule?
The NADPH fluorescence slope was 1.6e-05 (inactive).

And the fluorescence slope [6]?
Its fluorescence slope is 0.00462 (inactive).

What about the inhibition [7] of the same molecule?
Its inhibition is 11.5% (inactive).

What about the inhibition [8] of the same molecule?
Its inhibition is 19.8% (inactive).

With `Cc1sc2c(c1C)CN(C1CC(C)(C)NC(C)(C)C1)CN2C(=O)c1ccco1` as the molecule, how does the cell count [1] read?
Its cell count is 307.

And the inhibition [1]?
Its inhibition is 10.6% (inactive).

And the inhibition of aggregation [2]?
The inhibition of aggregation was 2% (inactive).

And the nuclei count [2]?
Its nuclei count is 91.5%.

What about the inhibition [3] of the same molecule?
Its inhibition is -5% (inactive).

What about the nuclei count [3] of the same molecule?
Its nuclei count is 105%.

What about the fluorescence slope [4] of the same molecule?
The fluorescence slope was -0.377 (inactive).

What about the NADPH fluorescence slope [5] of the same molecule?
The NADPH fluorescence slope was -2.6e-05 (inactive).

What about the fluorescence slope [6] of the same molecule?
Its fluorescence slope is 0.00444 (inactive).

And the inhibition [7]?
Its inhibition is -1.32% (inactive).

And the inhibition [8]?
The inhibition was -7.67% (inactive).

Which cell count [1] does the source give for `CN(C)S(=O)(=O)c1ccc2c(c1)C(CC(=O)O)OC2=O` (stereo not drawn) here?
The cell count was 616.

And the inhibition [1]?
The inhibition was 2.3% (inactive).

What about the inhibition of aggregation [2] of the same molecule?
The inhibition of aggregation was 13.2% (inactive).

And the nuclei count [2]?
Its nuclei count is 109%.

What about the inhibition [3] of the same molecule?
Its inhibition is 27.5% (inactive).

What about the nuclei count [3] of the same molecule?
The nuclei count was 105%.

What about the fluorescence slope [4] of the same molecule?
Its fluorescence slope is -0.511 (inactive).

What about the NADPH fluorescence slope [5] of the same molecule?
The NADPH fluorescence slope was 0.000172 (inactive).

And the fluorescence slope [6]?
The fluorescence slope was 0.00625 (inactive).

What about the inhibition [7] of the same molecule?
The inhibition was 17.3% (inactive).

What about the inhibition [8] of the same molecule?
The inhibition was 26.3% (inactive).

Which cell count [1] does the source give for `COCCNC(=O)CN(C)S(=O)(=O)c1ccc2c(c1)OCCO2` here?
Its cell count is 577.

And the inhibition [1]?
The inhibition was -12.1% (inactive).

What about the inhibition of aggregation [2] of the same molecule?
Its inhibition of aggregation is -1.9% (inactive).

And the nuclei count [2]?
Its nuclei count is 101%.

What about the inhibition [3] of the same molecule?
Its inhibition is -59.8% (inactive).

What about the nuclei count [3] of the same molecule?
Its nuclei count is 108%.

What about the fluorescence slope [4] of the same molecule?
The fluorescence slope was -0.527 (inactive).

And the NADPH fluorescence slope [5]?
The NADPH fluorescence slope was 1.9e-05 (inactive).

What about the fluorescence slope [6] of the same molecule?
Its fluorescence slope is 0.00472 (inactive).

And the inhibition [7]?
Its inhibition is 11.9% (inactive).

What about the inhibition [8] of the same molecule?
Its inhibition is 21.2% (inactive).

Which results are given for `OCc1nc(CO)n(Cc2ccccc2)n1`?
cell count [1]: 447; inhibition [1]: -17.6% (inactive); inhibition of aggregation [2]: -12.2% (inactive); nuclei count [2]: 112%; inhibition [3]: 42.4% (inactive); nuclei count [3]: 86.8%; fluorescence slope [4]: -0.501 (inactive); NADPH fluorescence slope [5]: -4.7e-05 (inactive); fluorescence slope [6]: 0.00536 (inactive); inhibition [7]: 7.11% (inactive); inhibition [8]: 19.9% (inactive)

With `CN(C)CCCNC(=O)CCC1CCCCC1` as the molecule, how does the cell count [1] read?
The cell count was 333.

And the inhibition [1]?
The inhibition was -12.5% (inactive).

What about the inhibition of aggregation [2] of the same molecule?
Its inhibition of aggregation is -4% (inactive).

What about the nuclei count [2] of the same molecule?
The nuclei count was 103%.

What about the inhibition [3] of the same molecule?
Its inhibition is -132% (inactive).

And the nuclei count [3]?
The nuclei count was 110%.

And the fluorescence slope [4]?
Its fluorescence slope is -0.277 (inactive).

And the NADPH fluorescence slope [5]?
Its NADPH fluorescence slope is -3.7e-05 (inactive).

And the fluorescence slope [6]?
Its fluorescence slope is 0.00526 (inactive).

What about the inhibition [7] of the same molecule?
The inhibition was 12% (inactive).

And the inhibition [8]?
Its inhibition is 21.1% (inactive).
